Test results taken from article PMC4059272 (Journal of Medicinal Chemistry, 2014).

Assays:
[1] = tested on: PgR gene; experiment: RT-PCR of estrogen-responsive gene PgR in MCF-7:WS8 cells; assay type: cell-based, human; details: MCF-7:WS8, 48 h; E2 at 10^–10 M, other compounds at 10^–6 M
Outline: (§1)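 MCF-7:WS8 cells kept in phenol-red RPMI 1640 with 10% FBS, glutamine, nonessential amino acids and 6 ng/mL insulin at 37 °C, 5% CO2. Cells were estrogen-starved 3 days, seeded at 300 000 cells/well the day before, and treated 48 h. RNA was taken in Trizol and run as SYBR green real-time PCR with 36B4 as reference.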

[2] = biological target: T1, ERα (Homo sapiens, UniProt P03372); experiment: Immunoblotting of ERα protein levels in MCF-7:WS8 cells; assay type: cell-based; details: for regulation of ERα protein levels: MCF-7:WS8, 24 h treatment
T1 sequence (P03372 1-595): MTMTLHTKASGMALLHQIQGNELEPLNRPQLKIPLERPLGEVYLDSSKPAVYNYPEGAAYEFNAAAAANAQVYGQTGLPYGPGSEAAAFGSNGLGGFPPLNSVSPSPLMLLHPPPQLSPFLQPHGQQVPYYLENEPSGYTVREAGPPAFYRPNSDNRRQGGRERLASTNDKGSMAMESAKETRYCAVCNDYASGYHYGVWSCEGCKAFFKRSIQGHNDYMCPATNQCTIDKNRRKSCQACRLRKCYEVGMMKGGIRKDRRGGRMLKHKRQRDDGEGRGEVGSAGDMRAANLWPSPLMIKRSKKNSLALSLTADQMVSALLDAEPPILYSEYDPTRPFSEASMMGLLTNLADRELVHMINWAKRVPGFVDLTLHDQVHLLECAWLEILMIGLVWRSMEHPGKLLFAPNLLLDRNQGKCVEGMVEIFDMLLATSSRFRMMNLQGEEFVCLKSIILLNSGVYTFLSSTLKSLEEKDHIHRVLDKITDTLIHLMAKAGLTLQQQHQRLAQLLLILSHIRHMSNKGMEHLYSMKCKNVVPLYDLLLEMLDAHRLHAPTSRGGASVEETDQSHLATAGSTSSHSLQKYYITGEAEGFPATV

[3] = tested on: GREB1 gene; experiment: RT-PCR of estrogen-responsive gene GREB1 in MCF-7:WS8 cells; assay type: cell-based, human; details: MCF-7:WS8, 48 h; E2 at 10^–10 M, other compounds at 10^–6 M
Outline: as §1

[4] = tested on: pS2 gene; experiment: RT-PCR of estrogen-responsive gene pS2 in MCF-7:WS8 cells; assay type: cell-based, human; details: MCF-7:WS8, 48 h; E2 at 10^–10 M, other compounds at 10^–6 M
Outline: as §1

[5] = tested on: MCF-7:WS8 cells; experiment: DNA quantification growth assay, compounds alone; assay type: cell-based, human; details: for estrogenic properties on cell growth: MCF-7:WS8, compounds alone, concentration range 10^–12–10^–6 M
[6] = tested on: prolactin gene (Prl); experiment: RT-PCR of prolactin; assay type: cell-based, rat; details: GH3 cells, top concentration of 10^–6 M, with 1 nM E2
[7] = tested on: MCF-7:WS8 cells; experiment: DNA based growth assay, combination treatments with 10^–10 M E2; assay type: cell-based, human; details: for inhibition of 10^–10 M E2-induced growth: MCF-7:WS8, at 10^–6 M

| SMILES | effect on PgR mRNA expression [1] | regulation of ERα protein levels [2] | effect on GREB1 mRNA expression [3] | effect on pS2 mRNA expression [4] | estrogenic properties on cell growth [5] | inhibition of 1 nM E2-induced Prl gene up-regulation [6] | inhibition of 10^–10 M E2-induced growth [7] | partial agonist growth level, % max of E2 curve ([5]; MCF-7:WS8, over the range 10^–12–10^–9 M) [%] | inhibition of E2-stimulated cell growth at top concentration ([7]; MCF-7:WS8, 10^–6 M compound with 10^–10 M E2) | reduction (down-regulation) of ERα level by densitometry ([2]; MCF-7:WS8, 24 h, E2 at 1 nM) |
| --- | --- | --- | --- | --- | --- | --- | --- | --- | --- | --- |
| CCC(=C(c1ccc(O)cc1)c1ccc(O)cc1)c1ccc(O)cc1 [3OHTPE] | partial estrogenic effect | up-regulated the protein levels | partial estrogenic effect | partial estrogenic effect | – | – | – | – | – | – |
| CCC(=C(c1ccc(O)cc1)c1ccc(OCCN(C)C)cc1)c1ccccc1 [4OHT, 4-hydroxytamoxifen] | – | – | no significant effect | no significant effect | no estrogenic properties | completely inhibit | completely | – | – | – |
| CCC(=C(c1ccc(O)cc1)c1ccc(O)cc1)c1ccccc1 [BPTPE] | partial estrogenic effect | up-regulated the protein levels | partial estrogenic effect | partial estrogenic effect | – | – | – | 50 | – | – |
| C[C@]12CC[C@@H]3c4ccc(O)cc4CC[C@H]3[C@@H]1CC[C@@H]2O [E2, 17β-estradiol] | induced expression | – | induced expression | induced expression | – | – | – | – | – | – |
| CN(C)CCOc1ccc2c(c1)CCCC(c1ccccc1)=C2c1ccc(O)cc1 [EFR4OHT] | induce expression | – | induce expression | induce expression | – | – | – | – | – | – |
| CNCCOc1ccc2c(c1)CCCC(c1ccccc1)=C2c1ccc(O)cc1 [EFREndox, 4-(3-(2-(Methylamino)ethoxy)-8-phenyl-6,7-dihydro-5H-benzocyclohepten-9-yl)phenol] | induce expression | – | induce expression | induce expression | – | – | – | – | about 10% | – |
| CC/C(=C(\c1ccc(O)cc1)c1ccc(OCCNC)cc1)c1ccccc1 [Endoxifen, 4-hydroxy-N-desmethyltamoxifen] | – | up-regulation | – | – | no estrogenic properties | – | completely | – | – | – |
| C[C@]12CC[C@@H]3c4ccc(O)cc4C[C@@H](CCCCCCCCC[S+]([O-])CCCC(F)(F)C(F)(F)F)[C@H]3[C@@H]1CC[C@@H]2O (stereo partly drawn) [Fulvestrant] | – | – | – | – | – | – | – | – | – | more than 90% |
| CCOc1ccc2c(c1)CCCC(c1ccccc1)=C2c1ccc(OCCN(C)C)cc1 [ZFR4OHT] | – | – | no significant effect | no significant effect | no estrogenic properties | completely inhibit | – | – | – | – |
| CNCCOc1ccc(C2=C(c3ccccc3)CCCc3cc(O)ccc32)cc1 [ZFREndox, 9-(4-(2-(Methylamino)ethoxy)phenyl)-8-phenyl-6,7-dihydro-5H-benzocyclohepten-3-ol] | – | – | no significant effect | no significant effect | no estrogenic properties | completely inhibit | – | – | – | – |
